Results as given in ChEMBL document CHEMBL2417490, “Synthesis and biological evaluation of pyrazolo[4,3-d]pyrimidine analogues” (Eur J Med Chem, 2013).
≈ marks a conversion by molar mass, not a printed value.

How the values were obtained:
[1] = Cytotoxicity against human 7402 cells assessed as inhibition of cell replication after 72 hrs by MTT assay; type: functional, cell-based
In short: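 7402 hepatoma cells, harvested in log phase with 0.05% trypsin/1 mM EDTA and grown at 37 °C in 5% CO₂, were seeded at 1 × 10⁵ cells/mL, grown overnight and then exposed to a concentration series (final DMSO <0.1%). MTT was added for 4 h and absorbance read at 570 nm. IC₅₀ came from probit analysis.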

[2] = Cytotoxicity against human 7221 cells assessed as inhibition of cell replication after 72 hrs by MTT assay; type: functional, cell-based
In short: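 7221 hepatoma cells, harvested in log phase with 0.05% trypsin/1 mM EDTA and grown at 37 °C in 5% CO₂, were plated, grown overnight and then exposed to a concentration series (final DMSO <0.1%). MTT was added for 4 h and absorbance read at 570 nm. IC₅₀ came from probit analysis.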

[3] = biological target: Xanthine dehydrogenase/oxidase (Homo sapiens, UniProt P47989); test: Inhibition of xanthine oxidase (unknown origin) using xanthine as substrate assessed as uric acid formation preincubated for 5 mins followed by substrate addition measured every minute up to 8 mins by spectrophotometric analysis
Chain of Xanthine dehydrogenase/oxidase (P47989 whole entry): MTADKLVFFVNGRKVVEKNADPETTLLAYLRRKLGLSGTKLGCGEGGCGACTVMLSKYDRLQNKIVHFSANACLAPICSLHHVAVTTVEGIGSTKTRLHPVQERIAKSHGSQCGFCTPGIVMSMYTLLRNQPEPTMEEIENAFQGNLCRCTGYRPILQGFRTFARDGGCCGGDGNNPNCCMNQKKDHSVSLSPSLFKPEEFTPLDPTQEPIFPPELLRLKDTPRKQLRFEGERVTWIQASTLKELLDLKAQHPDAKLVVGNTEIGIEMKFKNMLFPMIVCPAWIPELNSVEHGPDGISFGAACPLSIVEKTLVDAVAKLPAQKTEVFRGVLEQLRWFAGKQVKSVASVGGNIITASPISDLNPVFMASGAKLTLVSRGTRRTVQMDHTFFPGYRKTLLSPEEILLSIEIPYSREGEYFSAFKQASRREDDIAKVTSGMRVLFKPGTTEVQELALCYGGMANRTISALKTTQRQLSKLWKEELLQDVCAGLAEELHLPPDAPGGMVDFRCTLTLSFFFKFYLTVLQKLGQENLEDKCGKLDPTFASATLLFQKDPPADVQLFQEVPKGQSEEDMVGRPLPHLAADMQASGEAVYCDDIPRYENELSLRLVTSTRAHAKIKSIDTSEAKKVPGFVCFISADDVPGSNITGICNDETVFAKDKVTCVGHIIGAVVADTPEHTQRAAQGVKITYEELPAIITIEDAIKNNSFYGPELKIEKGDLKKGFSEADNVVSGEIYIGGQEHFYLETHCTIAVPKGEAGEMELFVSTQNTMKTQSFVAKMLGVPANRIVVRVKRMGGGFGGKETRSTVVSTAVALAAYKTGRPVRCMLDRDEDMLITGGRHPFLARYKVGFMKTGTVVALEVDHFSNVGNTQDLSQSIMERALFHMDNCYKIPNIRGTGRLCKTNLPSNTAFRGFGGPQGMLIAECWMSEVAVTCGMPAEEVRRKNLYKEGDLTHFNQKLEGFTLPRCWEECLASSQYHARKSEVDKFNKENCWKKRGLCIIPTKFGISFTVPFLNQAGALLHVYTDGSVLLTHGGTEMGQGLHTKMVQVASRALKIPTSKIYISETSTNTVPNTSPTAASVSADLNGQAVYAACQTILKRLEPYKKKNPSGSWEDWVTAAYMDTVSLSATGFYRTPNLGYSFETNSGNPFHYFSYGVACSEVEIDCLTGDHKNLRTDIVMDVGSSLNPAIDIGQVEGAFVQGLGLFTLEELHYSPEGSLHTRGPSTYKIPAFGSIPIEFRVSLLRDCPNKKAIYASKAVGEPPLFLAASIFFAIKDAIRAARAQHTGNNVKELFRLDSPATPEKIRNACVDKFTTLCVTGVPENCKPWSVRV

CCOC(=O)Cn1ncc2c(Nc3ccc(NC(=O)CCl)cc3)ncnc21
IC50 [1]: 7.27 µg/mL (≈ 18.7 µM) | IC50 [2]: 3.51 µg/mL (≈ 9.03 µM)

CCOC(=O)Cn1ncc2c(Nc3ccc(NS(=O)(=O)c4ccc(Br)cc4)cc3)ncnc21
IC50 [1]: > 64 µg/mL | IC50 [2]: > 64 µg/mL | IC50 [3]: Not Active

CCOC(=O)Cn1ncc2c(Nc3ccc(N)cc3)ncnc21
IC50 [1]: > 64 µg/mL | IC50 [2]: > 64 µg/mL

O=C(O)Cn1ncc2c(Nc3ccc(NC(=O)c4ccccc4)cc3)ncnc21
IC50 [1]: > 100 µg/mL | IC50 [2]: > 100 µg/mL | IC50 ([3]; read-out: IC50 (converted)): 104 µM

O=C(O)Cn1ncc2c(Nc3ccc(NS(=O)(=O)c4ccccc4)cc3)ncnc21
IC50 [1]: > 100 µg/mL | IC50 [2]: > 100 µg/mL | IC50 ([3]; read-out: IC50 (converted)): 144 µM

O=C(O)Cn1ncc2c(Nc3ccc(NS(=O)(=O)c4ccc([N+](=O)[O-])cc4)cc3)ncnc21
IC50 [1]: > 100 µg/mL | IC50 [2]: > 100 µg/mL | IC50 ([3]; read-out: IC50 (converted)): 190 µM

CC(=O)Nc1ccc(Nc2ncnc3c2cnn3CC(=O)O)cc1
IC50 [1]: > 64 µg/mL | IC50 [2]: > 64 µg/mL | IC50 ([3]; read-out: IC50 (converted)): 103 µM

O=C(O)Cn1ncc2c(Nc3ccc(NC(=O)CCl)cc3)ncnc21
IC50 [1]: > 100 µg/mL | IC50 [2]: > 100 µg/mL | IC50 ([3]; read-out: IC50 (converted)): 102 µM

C=CCNC1=C2C[C@@H](C)C[C@H](OC)[C@H](O)[C@@H](C)/C=C(\C)[C@H](OC(N)=O)[C@@H](OC)/C=C\C=C(/C)C(=O)NC(=CC1=O)C2=O (stereo in doubt) [TANESPIMYCIN]
IC50 [1]: 7.27 µg/mL (≈ 12.4 µM) | IC50 [2]: 5.77 µg/mL (≈ 9.85 µM)

CCOC(=O)Cn1ncc2c(Nc3ccc(NS(=O)(=O)c4ccc([N+](=O)[O-])cc4)cc3)ncnc21
IC50 [1]: > 64 µg/mL | IC50 [2]: > 64 µg/mL | IC50 ([3]; read-out: IC50 (converted)): > 201 µM

CCOC(=O)Cn1ncc2c(Cl)ncnc21
IC50 [1]: > 100 µg/mL | IC50 [2]: > 100 µg/mL | IC50 [3]: Not Active

CCOC(=O)Cn1ncc2c(Nc3ccc(NS(=O)(=O)c4ccccc4)cc3)ncnc21
IC50 [1]: > 100 µg/mL | IC50 [2]: > 100 µg/mL | IC50 ([3]; read-out: IC50 (converted)): 172 µM

O=C(O)Cn1ncc2c(Nc3ccc(NS(=O)(=O)c4ccc(Br)cc4)cc3)ncnc21
IC50 [1]: > 64 µg/mL | IC50 [2]: > 64 µg/mL | IC50 ([3]; read-out: IC50 (converted)): > 199 µM

CCOC(=O)Cn1ncc2c(Nc3ccc(NC(C)=O)cc3)ncnc21
IC50 [1]: > 64 µg/mL | IC50 [2]: > 64 µg/mL | IC50 ([3]; read-out: IC50 (converted)): 109 µM

CCOC(=O)Cn1ncc2c(Nc3ccc(NC(=O)c4ccccc4)cc3)ncnc21
IC50 [1]: > 100 µg/mL | IC50 [2]: > 100 µg/mL | IC50 ([3]; read-out: IC50 (converted)): 81.9 µM
